Assay results: ChEMBL document CHEMBL2331236, “Synthesis and biological evaluation of 1-(2-hydroxy-3-phenyloxypropyl)piperazine derivatives as T-type calcium channel blockers” (Bioorg Med Chem Lett, 2013)
Each block holds one compound with its values, some of them ahead of it.

Columns and labels:
[1] = molecular target: T1, Voltage-dependent T-type calcium channel subunit alpha-1G (Homo sapiens, UniProt O43497); test: Inhibition of alpha-1G calcium channel in human HEK293 cells at 10 uM by FDSS6000 fluorescence-based assay
T1 sequence (O43497 whole entry): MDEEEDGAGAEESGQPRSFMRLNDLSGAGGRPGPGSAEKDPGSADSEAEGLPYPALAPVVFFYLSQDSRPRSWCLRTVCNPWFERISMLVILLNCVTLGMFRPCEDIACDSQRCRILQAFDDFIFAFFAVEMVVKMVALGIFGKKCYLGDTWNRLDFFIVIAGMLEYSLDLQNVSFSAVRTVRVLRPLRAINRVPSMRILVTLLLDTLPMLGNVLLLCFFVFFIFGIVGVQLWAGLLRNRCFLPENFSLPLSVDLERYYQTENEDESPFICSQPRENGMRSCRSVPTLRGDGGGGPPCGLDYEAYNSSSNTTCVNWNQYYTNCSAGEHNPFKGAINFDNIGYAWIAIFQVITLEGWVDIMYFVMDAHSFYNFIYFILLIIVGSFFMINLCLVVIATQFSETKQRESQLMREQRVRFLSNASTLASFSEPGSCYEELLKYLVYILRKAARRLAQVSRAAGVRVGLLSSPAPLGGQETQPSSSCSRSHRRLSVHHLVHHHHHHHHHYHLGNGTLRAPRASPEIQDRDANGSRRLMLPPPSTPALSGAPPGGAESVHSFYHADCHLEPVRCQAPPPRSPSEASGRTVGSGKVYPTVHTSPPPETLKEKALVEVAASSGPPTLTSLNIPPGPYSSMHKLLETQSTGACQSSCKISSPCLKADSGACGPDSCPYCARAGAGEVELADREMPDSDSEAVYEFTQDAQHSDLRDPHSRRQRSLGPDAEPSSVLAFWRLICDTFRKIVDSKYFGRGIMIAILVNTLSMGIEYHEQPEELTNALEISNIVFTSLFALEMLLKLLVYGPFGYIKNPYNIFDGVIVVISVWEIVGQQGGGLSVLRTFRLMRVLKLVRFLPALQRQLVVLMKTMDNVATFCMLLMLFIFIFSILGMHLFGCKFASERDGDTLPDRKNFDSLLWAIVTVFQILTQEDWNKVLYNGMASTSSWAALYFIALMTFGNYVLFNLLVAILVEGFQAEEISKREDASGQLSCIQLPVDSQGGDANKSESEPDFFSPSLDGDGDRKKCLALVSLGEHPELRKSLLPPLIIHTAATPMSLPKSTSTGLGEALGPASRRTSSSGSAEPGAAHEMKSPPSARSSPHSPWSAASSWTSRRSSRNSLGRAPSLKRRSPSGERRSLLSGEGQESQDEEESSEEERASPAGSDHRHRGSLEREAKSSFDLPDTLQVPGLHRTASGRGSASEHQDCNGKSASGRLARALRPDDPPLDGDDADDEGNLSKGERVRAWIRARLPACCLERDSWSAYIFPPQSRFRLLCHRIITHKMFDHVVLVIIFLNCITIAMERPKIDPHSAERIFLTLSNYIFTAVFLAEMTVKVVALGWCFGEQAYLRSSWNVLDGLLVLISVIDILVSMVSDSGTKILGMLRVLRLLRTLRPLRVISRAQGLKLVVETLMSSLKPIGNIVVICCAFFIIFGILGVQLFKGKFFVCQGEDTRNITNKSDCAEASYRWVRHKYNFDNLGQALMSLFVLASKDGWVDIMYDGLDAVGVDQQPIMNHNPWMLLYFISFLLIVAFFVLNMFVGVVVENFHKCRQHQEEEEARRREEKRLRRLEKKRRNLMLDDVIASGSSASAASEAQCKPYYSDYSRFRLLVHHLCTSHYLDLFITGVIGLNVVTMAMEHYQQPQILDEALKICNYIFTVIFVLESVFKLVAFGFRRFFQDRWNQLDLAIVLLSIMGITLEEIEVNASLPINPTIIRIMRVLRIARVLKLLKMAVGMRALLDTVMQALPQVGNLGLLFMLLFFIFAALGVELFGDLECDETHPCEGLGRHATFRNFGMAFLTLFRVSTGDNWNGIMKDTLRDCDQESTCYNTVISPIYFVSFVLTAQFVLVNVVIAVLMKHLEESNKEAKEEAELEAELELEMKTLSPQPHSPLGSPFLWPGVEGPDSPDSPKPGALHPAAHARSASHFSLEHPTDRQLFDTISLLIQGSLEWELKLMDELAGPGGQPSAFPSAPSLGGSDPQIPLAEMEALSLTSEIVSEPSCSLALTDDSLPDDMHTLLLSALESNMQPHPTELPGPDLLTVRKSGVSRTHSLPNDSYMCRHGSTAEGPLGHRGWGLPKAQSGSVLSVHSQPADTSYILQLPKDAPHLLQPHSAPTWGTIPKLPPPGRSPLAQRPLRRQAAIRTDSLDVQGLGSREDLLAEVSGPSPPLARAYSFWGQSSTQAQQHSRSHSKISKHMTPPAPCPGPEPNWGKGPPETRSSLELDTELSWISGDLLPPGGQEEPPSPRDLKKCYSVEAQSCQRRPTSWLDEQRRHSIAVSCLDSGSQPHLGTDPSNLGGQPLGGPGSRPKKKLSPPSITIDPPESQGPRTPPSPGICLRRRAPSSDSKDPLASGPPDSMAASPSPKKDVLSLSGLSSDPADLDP

[2] = molecular target: T1, Voltage-dependent T-type calcium channel subunit alpha-1G; test: Inhibition of alpha-1G calcium channel in human HEK293 cells by whole-cell patch-clamp method; type: cell-based
In short: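 Whole-cell recordings used α1G T-type channels. Pipette solution (mM): 130 KCl, 11 EGTA, 5 Mg-ATP, 10 HEPES, pH 7.4. Bath (mM): 140 NaCl, 2 CaCl2, 10 HEPES, 10 glucose, pH 7.4. Currents were evoked every 15 s by a 50 ms step from −100 to −30 mV. IC50 for peak-current inhibition came from dose-response curve fitting of raw data.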

[3] = molecular target: Voltage-gated inwardly rectifying potassium channel KCNH2 (Homo sapiens, UniProt Q12809); test: Inhibition of human ERG
Voltage-gated inwardly rectifying potassium channel KCNH2, sequence (Q12809 whole entry): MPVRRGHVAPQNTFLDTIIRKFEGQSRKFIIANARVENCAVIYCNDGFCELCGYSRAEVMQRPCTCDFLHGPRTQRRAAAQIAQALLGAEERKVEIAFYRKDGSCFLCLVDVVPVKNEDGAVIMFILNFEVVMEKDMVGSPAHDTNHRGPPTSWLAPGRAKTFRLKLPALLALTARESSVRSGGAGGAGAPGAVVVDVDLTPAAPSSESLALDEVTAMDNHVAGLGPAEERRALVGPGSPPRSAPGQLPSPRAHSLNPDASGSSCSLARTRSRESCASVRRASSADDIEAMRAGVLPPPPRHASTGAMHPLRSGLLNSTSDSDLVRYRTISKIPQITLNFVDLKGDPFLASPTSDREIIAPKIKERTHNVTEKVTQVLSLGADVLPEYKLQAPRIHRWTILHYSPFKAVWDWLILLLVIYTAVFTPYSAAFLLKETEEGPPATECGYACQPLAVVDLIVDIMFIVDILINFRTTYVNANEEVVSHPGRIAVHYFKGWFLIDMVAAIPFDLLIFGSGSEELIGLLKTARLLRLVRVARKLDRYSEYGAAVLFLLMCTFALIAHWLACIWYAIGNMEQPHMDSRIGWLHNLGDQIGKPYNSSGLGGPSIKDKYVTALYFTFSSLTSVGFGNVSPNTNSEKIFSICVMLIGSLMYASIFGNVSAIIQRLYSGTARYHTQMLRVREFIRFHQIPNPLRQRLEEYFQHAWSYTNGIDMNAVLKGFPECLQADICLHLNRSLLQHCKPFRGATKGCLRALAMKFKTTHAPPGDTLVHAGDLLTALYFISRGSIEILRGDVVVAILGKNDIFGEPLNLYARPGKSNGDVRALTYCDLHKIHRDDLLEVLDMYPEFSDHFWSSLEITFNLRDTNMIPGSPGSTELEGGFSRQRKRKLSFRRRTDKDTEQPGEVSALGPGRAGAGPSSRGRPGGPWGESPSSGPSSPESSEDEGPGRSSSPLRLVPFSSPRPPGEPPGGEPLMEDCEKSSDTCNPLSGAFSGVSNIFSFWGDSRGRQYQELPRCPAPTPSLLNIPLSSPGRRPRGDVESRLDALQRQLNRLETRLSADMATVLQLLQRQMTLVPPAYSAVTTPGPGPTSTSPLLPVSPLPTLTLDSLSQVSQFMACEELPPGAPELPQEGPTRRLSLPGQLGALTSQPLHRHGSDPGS

HEK293 = test: Selectivity ratio of IC50 for human ERG to IC50 for alpha-1G calcium channel in human HEK293 cells; type: cell-based
[4] = (§1) AUClast in ICR mouse brain at 10 mg/kg, po; type: ADME, organism-based; parameters: time 0 - last, dose 10 mg/kg, route oral; settings: ICR, brain
In short: (§2)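 ICR mice were dosed orally at 10 mg/kg, with n = 3 per time point. Plasma and brain concentrations were followed over time. Cmax, Tmax, AUClast, AUC0-∞ and terminal half-life were taken from the concentration–time profiles, and values are means.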

[5] = Tmax in ICR mouse plasma at 10 mg/kg, po; type: ADME, organism-based; parameters: dose 10 mg/kg, route oral
In short: as §2

[6] = Terminal half life in ICR mouse plasma at 10 mg/kg, po; type: ADME, organism-based; parameters: dose 10 mg/kg, route oral; settings: read-out: beta t1/2
In short: as §2

[7] = Cmax in ICR mouse brain at 10 mg/kg, po; type: ADME, organism-based; parameters: dose 10 mg/kg, route oral
In short: as §2

[8] = AUC (0 to infinity) in ICR mouse plasma at 10 mg/kg, po; type: ADME, organism-based; parameters: time infinity, dose 10 mg/kg, route oral
In short: as §2

[9] = Oral bioavailability in ICR mouse at 10 mg/kg; type: ADME, organism-based; settings: in vivo
[10] = AUClast in ICR mouse plasma at 10 mg/kg, po; type: ADME, organism-based; parameters: time 0 - last, dose 10 mg/kg, route oral
In short: as §2

[11] = Cmax in ICR mouse plasma at 10 mg/kg, po; type: ADME, organism-based; parameters: dose 10 mg/kg, route oral
In short: as §2

[12] = Tmax in ICR mouse brain at 10 mg/kg, po; type: ADME, organism-based; parameters: dose 10 mg/kg, route oral
In short: as §2

[13] = Ratio of AUC in brain to AUC in plasma of ICR mouse at 10 mg/kg, po; type: ADME, organism-based; parameters: dose 10 mg/kg, route oral
In short: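 ICR mice dosed orally at 10 mg/kg; plasma and brain sampled over time (n = 3 per time point). AUC (taken as dose/clearance) computed for each matrix from mean concentration–time profiles; brain-to-plasma ratio reported as AUCbrain/AUCplasma […], from mean values.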

Brain [14] = test: AUC (0 to infinity) in ICR mouse brain at 10 mg/kg, po; type: ADME, organism-based; parameters: dose 10 mg/kg, route oral, time infinity; settings: in vivo
In short: as §2

[15] = Terminal half life in ICR mouse brain at 10 mg/kg, po; type: ADME, organism-based; parameters: dose 10 mg/kg, route oral; settings: read-out: beta t1/2
In short: as §2

Brain [16] = test: as §1; type: ADME, organism-based; parameters: time 0 - last, dose 10 mg/kg, route oral; settings: in vivo
In short: as §2

SMILES: O[C@@H](COc1ccc(C(F)(F)F)cc1)CN1CCN(Cc2c(F)cccc2Cl)CC1
- inhibition [1]: 44.6%

SMILES: O[C@@H](COc1ccc(C(F)(F)F)cc1)CN1CCN(c2ccc(F)cc2)CC1
- inhibition [1]: 53.7%

SMILES: O[C@@H](COc1ccc(C(F)(F)F)cc1)CN1CCN(c2ccccc2F)CC1
- inhibition [1]: 50.2%

SMILES: COc1cccc(N2CCN(C[C@@H](O)COc3ccc(C(F)(F)F)cc3)CC2)c1
- inhibition [1]: 43.9%

SMILES: COc1ccccc1N1CCN(C[C@@H](O)COc2ccc(Cl)cc2)CC1
- inhibition [1]: 47.4%

SMILES: O[C@@H](COc1ccc(C(F)(F)F)cc1)CN1CCN(Cc2ccccc2F)CC1
- inhibition [1]: 45.5%

SMILES: COc1cccc(N2CCN(C[C@H](O)COc3ccc(F)cc3)CC2)c1
- inhibition [1]: 44.5%

SMILES: O[C@@H](COc1ccc(F)cc1)CN1CCN(c2ccccc2F)CC1
- inhibition [1]: 51.1%

SMILES: COc1cccc(N2CCN(C[C@H](O)COc3ccc(C(F)(F)F)cc3)CC2)c1
- AUC(0-t) [4]: 8290 ng·h/mL
- Tmax [5]: 15 min
- half-life [6]: 102 min
- IC50 [2]: 0.48 µM
- Cmax [7]: 4660 ng/mL
- AUC(0-inf) [8]: 3300 ng·h/mL
- inhibition [1]: 68.5%
- IC50 [3]: 4.08 µM
- bioavailability [9]: 67.2%
- Ratio IC50 (HEK293): 8.5
- AUC(0-t) [10]: 3140 ng·h/mL
- Cmax [11]: 1570 ng/mL
- Tmax [12]: 15 min
- Kp [13]: 3.46
- AUC (Brain [14]): 686.6 µg·min/g
- half-life [15]: 474 min

SMILES: COc1cccc(N2CCN(C[C@@H](O)COc3ccc(F)cc3)CC2)c1
- IC50 [2]: 12 µM
- inhibition [1]: 61.3%

SMILES: COc1cccc(N2CCN(C[C@@H](O)COc3ccc(Cl)cc3)CC2)c1
- inhibition [1]: 44.6%

SMILES: COc1ccccc1N1CCN(C[C@H](O)COc2ccc(C(F)(F)F)cc2)CC1
- inhibition [1]: 50.8%

SMILES: O[C@H](COc1ccc(F)cc1)CN1CCN(c2ccc(F)cc2)CC1
- inhibition [1]: 50%

SMILES: O[C@H](COc1ccc(F)cc1)CN1CCN(c2ccccc2F)CC1
- inhibition [1]: 42%

SMILES: O[C@H](COc1ccc(C(F)(F)F)cc1)CN1CCN(Cc2c(F)cccc2Cl)CC1
- AUClast (Brain [16]): 119.1 µg·min/g
- Tmax [5]: 15 min
- half-life [6]: 56.5 min
- IC50 [2]: 0.76 µM
- Cmax [7]: 870 ng/mL
- AUC(0-inf) [8]: 276 ng·h/mL
- inhibition [1]: 55.1%
- IC50 [3]: 14 µM
- bioavailability [9]: 9.94%
- Ratio IC50 (HEK293): 18.4
- AUC(0-t) [10]: 260 ng·h/mL
- Cmax [11]: 197 ng/mL
- Tmax [12]: 30 min
- Kp [13]: 7.63
- half-life [15]: 186 min

SMILES: O[C@H](COc1ccc(Cl)cc1)CN1CCN(c2ccccc2F)CC1
- inhibition [1]: 35.9%

SMILES: O[C@@H](COc1ccc(Cl)cc1)CN1CCN(c2ccc(F)cc2)CC1
- inhibition [1]: 39.7%

SMILES: COc1ccccc1N1CCN(C[C@H](O)COc2ccc(F)cc2)CC1
- inhibition [1]: 41%

SMILES: COc1ccccc1N1CCN(C[C@H](O)COc2ccc(Cl)cc2)CC1
- inhibition [1]: 48.8%

SMILES: O[C@H](COc1ccc(Cl)cc1)CN1CCN(Cc2ccccc2F)CC1
- inhibition [1]: 41.5%

SMILES: O[C@H](COc1ccc(C(F)(F)F)cc1)CN1CCN(c2ccc(F)cc2)CC1
- IC50 [2]: 15.5 µM
- inhibition [1]: 59.2%

SMILES: COc1ccccc1N1CCN(C[C@@H](O)COc2ccc(F)cc2)CC1
- inhibition [1]: 50.7%

SMILES: COc1cccc(N2CCN(C[C@H](O)COc3ccc(Cl)cc3)CC2)c1
- inhibition [1]: 46%

SMILES: COc1ccccc1N1CCN(C[C@@H](O)COc2ccc(C(F)(F)F)cc2)CC1
- IC50 [2]: 1.79 µM
- inhibition [1]: 56.2%
- IC50 [3]: 3.95 µM
- Ratio IC50 (HEK293): 2.21

SMILES: O[C@@H](COc1ccc(F)cc1)CN1CCN(c2ccc(F)cc2)CC1
- inhibition [1]: 47.5%

SMILES: O[C@H](COc1ccc(Cl)cc1)CN1CCN(c2ccc(F)cc2)CC1
- inhibition [1]: 28.3%

SMILES: O[C@H](COc1ccc(C(F)(F)F)cc1)CN1CCN(Cc2ccccc2F)CC1
- inhibition [1]: 48.6%

SMILES: O[C@@H](COc1ccc(Cl)cc1)CN1CCN(c2ccccc2F)CC1
- inhibition [1]: 46.9%

SMILES: O[C@H](COc1ccc(C(F)(F)F)cc1)CN1CCN(c2ccccc2F)CC1
- inhibition [1]: 48.9%

More lines, main results first:

- inhibition [1]: 50.1%
SMILES: O[C@@H](COc1ccc(F)cc1)CN1CCN(Cc2ccc(Cl)cc2)CC1

- IC50 [2]: 1.56 µM
- inhibition [1]: 65.8%
SMILES: O[C@H](COc1ccc(F)cc1)CN1CCN(Cc2ccc(Cl)cc2)CC1
- IC50 [3]: 1.35 µM
- Ratio IC50 (HEK293): 0.87

- inhibition [1]: 40.9%
SMILES: O[C@@H](COc1ccc(Cl)cc1)CN1CCN(Cc2c(F)cccc2Cl)CC1

- IC50 [2]: 1.08 µM
- inhibition [1]: 56.5%
SMILES: O[C@H](COc1ccc(Cl)cc1)CN1CCN(Cc2ccc(Cl)cc2)CC1

- IC50 [2]: 11.4 µM
- inhibition [1]: 62.1%
SMILES: O[C@H](COc1ccc(F)cc1)CN1CCN(Cc2c(F)cccc2Cl)CC1

- IC50 [2]: 0.23 µM
- inhibition [1]: 64.2%
SMILES: O[C@H](COc1ccc(F)cc1)CN1CCN(Cc2ccc(Cl)c(Cl)c2)CC1
- IC50 [3]: 0.29 µM
- Ratio IC50 (HEK293): 1.26

- inhibition [1]: 41.2%
SMILES: O[C@H](COc1ccc(Cl)cc1)CN1CCN(Cc2ccc(Cl)c(Cl)c2)CC1

- inhibition [1]: 42.1%
SMILES: O[C@@H](COc1ccc(Cl)cc1)CN1CCN(Cc2ccc(Cl)cc2)CC1

- IC50 [2]: 1.27 µM
- inhibition [1]: 38.8%
SMILES: O[C@@H](COc1ccc(C(F)(F)F)cc1)CN1CCN(Cc2ccc(Cl)c(Cl)c2)CC1
- IC50 [3]: 9.2 µM
- Ratio IC50 (HEK293): 7.24

- inhibition [1]: 48.6%
SMILES: O[C@@H](COc1ccc(Cl)cc1)CN1CCN(Cc2ccc(Cl)c(Cl)c2)CC1

- IC50 [2]: 0.1 µM
- inhibition [1]: 69.5%
SMILES: O[C@@H](COc1ccc(F)cc1)CN1CCN(Cc2ccc(Cl)c(Cl)c2)CC1
- IC50 [3]: 0.87 µM
- Ratio IC50 (HEK293): 8.7

- IC50 [2]: 4.23 µM
- inhibition [1]: 56.6%
SMILES: O[C@H](COc1ccc(C(F)(F)F)cc1)CN1CCN(Cc2ccc(Cl)cc2)CC1

- inhibition [1]: 43.4%
SMILES: O[C@H](COc1ccc(C(F)(F)F)cc1)CN1CCN(Cc2cccc(Cl)c2)CC1

- inhibition [1]: 23.8%
SMILES: O[C@@H](COc1ccc(F)cc1)CN1CCN(Cc2ccccc2F)CC1

- IC50 [2]: 2.58 µM
- inhibition [1]: 65.8%
SMILES: O[C@H](COc1ccc(F)cc1)CN1CCN(Cc2cccc(Cl)c2)CC1

- inhibition [1]: 52.2%
SMILES: O[C@H](COc1ccc(Cl)cc1)CN1CCN(Cc2cccc(Cl)c2)CC1

- IC50 [2]: 12.3 µM
- inhibition [1]: 56.5%
SMILES: O[C@@H](COc1ccc(F)cc1)CN1CCN(Cc2c(F)cccc2Cl)CC1

- inhibition [1]: 20.3%
SMILES: O[C@H](COc1ccc(F)cc1)CN1CCN(Cc2ccccc2F)CC1

- inhibition [1]: 61.5%
SMILES: O[C@@H](COc1ccc(C(F)(F)F)cc1)CN1CCN(Cc2ccc(Cl)cc2)CC1

- inhibition [1]: 45.6%
SMILES: O[C@H](COc1ccc(C(F)(F)F)cc1)CN1CCN(Cc2ccc(Cl)c(Cl)c2)CC1

- inhibition [1]: 43.1%
SMILES: O[C@@H](COc1ccc(C(F)(F)F)cc1)CN1CCN(Cc2cccc(Cl)c2)CC1

- inhibition [1]: 35.8%
SMILES: O[C@@H](COc1ccc(Cl)cc1)CN1CCN(Cc2ccccc2F)CC1

- IC50 [2]: 2.1 µM
- inhibition [1]: 61.1%
SMILES: O[C@@H](COc1ccc(F)cc1)CN1CCN(Cc2cccc(Cl)c2)CC1

- inhibition [1]: 46%
SMILES: O[C@@H](COc1ccc(Cl)cc1)CN1CCN(Cc2cccc(Cl)c2)CC1

- IC50 [2]: 1.42 µM
- inhibition [1]: 54.4%
SMILES: O[C@H](COc1ccc(Cl)cc1)CN1CCN(Cc2c(F)cccc2Cl)CC1
- IC50 [3]: 2.07 µM
- Ratio IC50 (HEK293): 1.46
